An excerpt weighted towards active compounds, which were near 1.7% of everything screened.
Vif imaging: blocks HIV Vif function. inhibition, % at 7.49 µM. actives 0.35% (n = 340,000). HEK293T cells, Vif self-association by quenched fluorescence, imaging, 24 h; in the data active = inhibition above about 50%, passing the limit was not always enough; inconclusive = no clear call, values can overlap the other calls; inactive = below about 31%
T cell HTS: T cell immune modulators affecting CD8 T cell-vesicle binding. 2C CD8+ T cell-vesicle binding, flow cytometry; hits give low values. response (vesicle binding), % at 7 µM. actives 0.068% (n = 330,000). AID 2052;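 active = response, share of CD8 T cells binding vesicles, and their 90th percentile fluorescence all below set limits, cut at about 80% in these data, passing the limit was not always enough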;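 note: values below 100% mean blocked vesicle binding to the CD8+ T cells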
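Incubation: binding step 1.5 h, 37 °C, antibody labelling 20 min, ice; system: murine 2C transgenic CD8+ T lymphocytes; technique: cytometric PE anti-B7-1 and Alexa647 anti-CD8 signals after 1% paraformaldehyde fixation; also added: QL9-charged Drosophila Ld/ICAM-1/B7-1 vesicles; control set: naked versus QL9-loaded vesicles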
Myeloid diff MLP: myeloid differentiation induction | ER-HoxA9 myeloid progenitors, lysozyme-GFP differentiation, flow cytometry | calls only at 10 µM | actives 1% (n = 360,000);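 active = normalized GFP-positive differentiation at or above the plate's own cutoff, the solvent-only control mean plus 3 SD; inconclusive = no clear call, values can overlap the other calls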;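 note: cells exposed to compound for four days before flow analysis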
Pemphigus Ab inh: inhibitors of pemphigus antibody binding to human desmoglein-3. P32926. DSG3-coupled beads, scFv-anti-DSG3-GFP binding, flow cytometry; hits give low values. binding (percent of control), % at 10 µM. actives 0.48% (n = 310,000). AID 588358;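 active = binding more than 3 SD below its plate's average and above zero; inconclusive = below that plate limit but binding exactly zero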;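 note: hits lower antibody fragment binding to DSG3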
Myeloid diff: compounds promoting myeloid differentiation. shares compounds with Myeloid diff MLP. ER-HoxA9 myeloid progenitors, GFP/Mac1 double-positive flow. calls only. actives 2% (n = 2,300). AID 651706;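 active = share of green or green-and-red cells above 9 and 9% in run 1 or 4 and 3% in run 2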
GFP autofluor: counter-screen for myeloid differentiation promoters: compound fluorescence. shares compounds with Myeloid diff MLP. ER-HoxA9 myeloid progenitors, no estrogen, GFP autofluorescence flow cytometry; vehicle wells 0%, positive control 100%. fluorescence response, % (test concentration not listed). actives 7.4% (n = 2,300). AID 651707;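 active = over 5% cells positive for green fluorescent reporter, or over 2% positive for both it and APC stain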;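 note: range taken on the double positive population between DMSO and positive control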
* marks the source's active call; other numbers are inactive results; i = inactive; u = inconclusive; x = not tested or not shown; + = active, no number.

SMILES	Vif imaging	T cell HTS	Myeloid diff MLP	Pemphigus Ab inh	others
C#CC[N+](C)(C)CCCCCCCC	3.6	88.5	i	107.7	Myeloid diff=i;GFP autofluor=0.0
O=C(CCC(=O)N1CCCC1)N1CCCC1	4.7	240.5	i	x
O=C(CCc1nc2ccccc2c(=O)[nH]1)N1CCCc2ccccc21	-9.2	248.9	+	94.5	Myeloid diff=i;GFP autofluor=1.6
COc1cccc(NCc2cc3c(C(C)(C)C)nn(-c4ccccc4)c3[nH]c2=O)c1	0.5	248.3	+	103.1	Myeloid diff=i;GFP autofluor=0.3
O=c1cc(-c2ccc(Cl)cc2)[nH][nH]1	57.4*	155.1	i	x
COC(=O)C1=CN(c2ccc(C(C)(C)C)cc2)C(N)=C(C#N)C1c1cccc2ccccc12 (configuration not stated)	x	x	i	x
C[C@@H]1CN([C@H](C)CO)C(=O)CCCn2nncc2CO[C@H]1CN(C)S(=O)(=O)c1cccc(F)c1	-1.3	x	i	x
CC(C)CN(C(=O)COc1ccc(Br)cc1C=O)C1CCS(=O)(=O)C1 (configuration not stated)	-2.2	220.5	i	102.2
Cc1ccc(NC(=O)c2nc[nH]c2C(=O)NC2CCN(C(=O)OC(C)(C)C)CC2)cc1	-4.7	415.3	i	100.2
Cc1cc(/C=C2\SC(=O)N(C)C2=O)c(C)n1-c1ccc(O)cc1	-12.9	95.5	i	96.7
CC(C)=CCC/C(C)=C/CNC(=O)C[C@H]1C[C@H](C(=O)N2CCCCC2)[C@@]2(CCc3ccccc3)c3[nH]c4ccc(Cl)cc4c3CCN2C1=O	-15.4	x	i	100.6
CCCCCC(=O)N1C[C@@H](O)[C@H](n2cc(COC(=O)c3ccccc3)nn2)C[C@@H]1c1ccc(OC)cc1	0.9	x	i	100.2	Myeloid diff=i;GFP autofluor=0.0
CCOc1ccc(C(=O)NNC(=O)C2CC(=O)N(c3ccc(C)cc3)C2)cc1 (configuration not stated)	8.2	383.6	i	97.6
COc1ccccc1-c1ccc(SCc2ccc(F)cc2)nn1	-4.2	216.9	+	104.0	Myeloid diff=i;GFP autofluor=0.6
CC1(C)O[C@H]2CC(=O)OC[C@@]23C1CC(=O)[C@]1(C)C3CC[C@@]2(C)[C@H](c3ccoc3)OC(=O)[C@H]3O[C@]321 (some centres not stated)	12.0	122.4	+	102.2	Myeloid diff=i;GFP autofluor=0.0
Cc1ccsc1CN(C)CC(=O)NCC(=O)Nc1ccc(F)c(F)c1F	-5.1	179.5	+	51.8	Myeloid diff=i;GFP autofluor=4.2
Cc1ccc(OCc2nnc(SCc3nc4ccccc4[nH]3)n2Cc2ccco2)cc1	-26.6	265.1	+	113.7	Myeloid diff=+;GFP autofluor=0.0
O=S(=O)(NC1CCc2ccccc21)c1ccccc1 (configuration not stated)	1.6	x	i	106.6
COc1ccc(/C=C2\SC(=S)N(CCC(=O)NC3CCCC3)C2=O)cc1OC	6.1	170.5	i	101.5	Myeloid diff=i;GFP autofluor=0.0
O=C(COC(=O)c1cc(=O)[nH]c2ccccc12)Nc1nc(-c2ccc(F)cc2)cs1	-1.0	x	i	95.2
CC(=O)N1CCc2c(sc(NC(=O)c3ccc([N+](=O)[O-])o3)c2C#N)C1	-5.2	x	+	86.8	Myeloid diff=i;GFP autofluor=0.0
Cc1cc(Oc2ccc(N)cn2)ccc1Cl	12.6	259.1	+	104.1
CCOC(=O)c1c(NC(=O)C(C)Sc2cccc[n+]2[O-])sc2c1CCN(Cc1ccccc1)C2 (configuration not stated)	1.0	262.8	+	164.2	Myeloid diff=i;GFP autofluor=0.4
Cc1ccc(Cn2cc(CN3CC(N4CCCC4)CS3(=O)=O)nn2)cc1 (configuration not stated)	x	x	i	x
O=C(CCS(=O)(=O)c1ccc(Cl)cc1)Nc1nnc(-c2ccco2)o1	-4.6	343.6	+	98.8	Myeloid diff=i;GFP autofluor=0.0
SMILES	Vif imaging	T cell HTS	Myeloid diff MLP	Pemphigus Ab inh	others
COc1ccnc(Oc2ccc(C)cc2C)c1C#N	10.8	349.3	+	90.3	Myeloid diff=i;GFP autofluor=0.2
COCCn1ccc2c(OCC(=O)Nc3cc(OC)ccc3OC)cccc2c1=O	-11.1	593.0	+	102.6	Myeloid diff=i;GFP autofluor=0.0
Cn1c(C(=O)NCC2CCCO2)cc2c(=O)[nH]c3ccccc3c21 (configuration not stated)	1.4	740.3	i	105.0	Myeloid diff=i;GFP autofluor=1.0
O=C(c1ccc([N+](=O)[O-])cc1[N+](=O)[O-])n1cnc2ccccc21	5.4	356.6	u	78.8*
COc1ccc2[nH]c(=O)c(CN(Cc3ccco3)Cc3nnnn3Cc3ccccc3)cc2c1	3.5	374.2	i	100.5	Myeloid diff=i;GFP autofluor=0.0
CC(=O)NC(c1cc(Cl)c2ccccc2c1O)C(C)C (configuration not stated)	-3.1	190.7	+	104.6
COc1ccc2[nH]c3c(c2c1)CCNC3c1ccc([N+](=O)[O-])o1 (configuration not stated)	-3.3	426.0	+	93.7	Myeloid diff=i;GFP autofluor=98.6*
Cc1cccc(C)c1-n1nnnc1C(c1ccnc2ccccc12)N(CCN(C)C)Cc1ccccc1 (configuration not stated)	x	x	i	x
N#Cc1ccc[n+](CC(=O)c2ccc(Cl)cc2)c1	-1.9	300.5	+	120.8
